ChEMBL document CHEMBL5385967, “Nitrogen-containing andrographolide derivatives with multidrug resistance reversal effects in cancer cells” (RSC Med Chem, 2024)

What was measured:
L5178Y [1] = test: Reversal of multidrug resistance in multidrug resistant mouse L5178Y cells transfected with human ABCB1 assessed as reduction in cell viability incubated for 72 hrs by MTT assay; type: functional, cell-based
Summary of the method: (§1)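 Parental L5178Y or human ABCB1-transfected L5178Y MDR subline kept under 60 ng mL−1 colchicine selection; McCoy's 5A, 10% heat-inactivated horse serum, 37 °C. 6 × 10^3 cells/well exposed to 2-fold serial dilutions from 100 μM for 72 h. MTT 4 h, SDS overnight, OD 540/630 nm. Triplicate; IC50 from curve fitting, mean ± SD.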

L5178Y [2] = test: Antiproliferative activity against mouse L5178Y cells assessed as reduction in cell viability incubated for 72 hrs by MTT assay; type: functional, cell-based; summary of the method: as §1
[3] = Resistance ratio of IC50 for antiproliferative activity against multidrug resistant mouse L5178Y cells transfected with human ABCB1 to IC50 for antiproliferative activity against mouse L5178Y cells; type: functional
Summary of the method: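 RR = IC50(MDR)/IC50(PAR), IC50s from the 72 h MTT assay: 2-fold dilutions from 100 μM, 6 × 10^3 cells/well, triplicate. Collateral sensitivity taken as RR < 0.5; RR < 1 counted as selectivity toward resistant cells.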

[4] = target: T1, ATP-dependent translocase ABCB1 (Homo sapiens, UniProt P08183); test: Modulation of human P-gp transfected in mouse L5178Y cells assessed as change in Rhodamine-123 efflux by measuring fluorescence activity ratio at 2 uM pretreated for 10 mins followed by Rhodamine-123 challenge for 20 mins by flow cytometry relative to parental mouse L5178Y cells; type: cell-based; conditions: 0.5 h, time 30 min
Summary of the method: (§2)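 PAR and MDR cells at 2 × 10^6 cells/mL in serum-free McCoy's 5A. Compound given 10 min at room temperature, then rhodamine-123 (5.2 μM final) for 20 min at 37 °C. Washed twice, resuspended in PBS, mean FL-1 read by flow cytometry. FAR = (MDR treated/untreated)/(PAR treated/untreated). Verapamil 20 μM positive control, DMSO 2% solvent control.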

[5] = target: T1, ATP-dependent translocase ABCB1; test: Modulation of human P-gp transfected in mouse L5178Y cells assessed as change in Rhodamine-123 efflux by measuring fluorescence activity ratio at 20 uM pretreated for 10 mins followed by Rhodamine-123 challenge for 20 mins by flow cytometry relative to parental mouse L5178Y cells; type: cell-based; conditions: 0.5 h, time 30 min
L5178Y [6] = test: Synergistic antiproliferative activity against multidrug resistant mouse L5178Y cells transfected with human ABCB1 assessed as combination index incubated for 72 hrs in presence of doxorubicin by MTT assay; type: functional
Summary of the method: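 Checkerboard in MDR cells, 6 × 10^3 cells/well. Doxorubicin in serial dilutions from 8.6 μM, crossed with modifier dilutions whose start level was set from its IC50. 72 h at 37 °C under CO2, growth read by MTT. Curves fitted by the median-effect equation; CI reported at 50% inhibition, mean ± SD.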

[7] = target: T1, ATP-dependent translocase ABCB1; test: Modulation of human P-gp transfected in mouse L5178Y cells assessed as change in Rhodamine-123 efflux by measuring fluorescence activity ratio at 0.2 uM pretreated for 10 mins followed by Rhodamine-123 challenge for 20 mins by flow cytometry relative to parental mouse L5178Y cells; type: cell-based; conditions: 0.5 h, time 30 min; summary of the method: as §2

T1 sequence (P08183 whole entry): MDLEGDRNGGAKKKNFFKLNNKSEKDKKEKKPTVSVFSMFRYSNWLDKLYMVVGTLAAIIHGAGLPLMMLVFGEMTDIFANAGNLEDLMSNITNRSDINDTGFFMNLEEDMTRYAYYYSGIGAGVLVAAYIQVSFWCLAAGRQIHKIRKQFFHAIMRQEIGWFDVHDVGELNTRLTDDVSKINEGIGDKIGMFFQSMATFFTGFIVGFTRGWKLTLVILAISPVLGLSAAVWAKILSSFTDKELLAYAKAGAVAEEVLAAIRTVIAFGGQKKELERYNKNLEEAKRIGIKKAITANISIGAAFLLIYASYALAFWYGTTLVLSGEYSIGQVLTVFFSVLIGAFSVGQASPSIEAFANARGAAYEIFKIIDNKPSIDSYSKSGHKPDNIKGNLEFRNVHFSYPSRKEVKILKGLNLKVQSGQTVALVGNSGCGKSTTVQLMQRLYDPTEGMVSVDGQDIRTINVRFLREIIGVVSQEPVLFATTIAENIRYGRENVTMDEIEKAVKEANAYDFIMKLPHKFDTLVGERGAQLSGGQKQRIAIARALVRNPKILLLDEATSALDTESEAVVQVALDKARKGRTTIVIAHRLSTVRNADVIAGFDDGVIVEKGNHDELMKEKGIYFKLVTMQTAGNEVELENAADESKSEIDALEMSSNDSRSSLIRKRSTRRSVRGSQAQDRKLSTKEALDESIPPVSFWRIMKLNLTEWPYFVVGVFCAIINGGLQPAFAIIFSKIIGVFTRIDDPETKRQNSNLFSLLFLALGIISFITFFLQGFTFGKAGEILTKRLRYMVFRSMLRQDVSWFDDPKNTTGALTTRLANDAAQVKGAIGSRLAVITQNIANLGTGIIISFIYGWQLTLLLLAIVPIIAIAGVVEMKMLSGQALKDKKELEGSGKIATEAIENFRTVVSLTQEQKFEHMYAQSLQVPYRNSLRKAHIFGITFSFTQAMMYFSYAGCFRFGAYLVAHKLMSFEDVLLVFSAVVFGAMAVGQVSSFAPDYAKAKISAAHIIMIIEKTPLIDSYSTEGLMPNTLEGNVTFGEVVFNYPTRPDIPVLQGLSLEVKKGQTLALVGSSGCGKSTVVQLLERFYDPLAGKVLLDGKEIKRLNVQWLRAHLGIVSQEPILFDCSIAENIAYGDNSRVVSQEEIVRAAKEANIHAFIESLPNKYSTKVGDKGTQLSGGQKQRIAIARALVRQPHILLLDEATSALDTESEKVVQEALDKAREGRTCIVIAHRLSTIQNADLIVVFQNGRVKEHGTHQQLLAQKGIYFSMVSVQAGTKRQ

SMILES	IC50 (L5178Y [1]) [µM]	IC50 (L5178Y [2]) [µM]	Ratio [3]	Ratio [4]	Ratio [5]	CI (L5178Y [6])	Ratio [7]
C=C1CC[C@@H]2[C@](C)(COC(C)=O)[C@H](OC(C)=O)CC[C@@]2(C)[C@@H]1C/C=C1/C(=O)OC[C@H]1OC(C)=O	19.2	13.3	1.45	1.95	38.65	–	–
C=C1CC[C@@H]2[C@](C)(COC(C)=O)[C@H](OC(C)=O)CC[C@@]2(C)[C@@H]1C[C@H](NNC(=O)c1ccc(Cl)cc1)C1=CCOC1=O	9.04	14.2	0.64	3.36	–	<1	1.56
C=C1CC[C@@H]2[C@](C)(COC(C)=O)[C@H](OC(C)=O)CC[C@@]2(C)[C@@H]1C[C@H](NNC(=S)Nc1cccc2ccccc12)C1=CCOC1=O	51.3	52.9	0.97	14.29	33.46	–	–
C=C1CC[C@@H]2[C@](C)(COC(C)=O)[C@H](OC(C)=O)CC[C@@]2(C)[C@@H]1C[C@H](NNC(=S)Nc1ccccc1)C1=CCOC1=O	> 100	51.7	–	7.9	55.07	–	–
C=C1CC[C@@H]2[C@](C)(COC(C)=O)[C@H](OC(C)=O)CC[C@@]2(C)[C@@H]1C[C@H](NNC(=O)c1ccc(N)cc1)C1=CCOC1=O	5.47	12.3	0.44	0.48	–	<1	0.48
C=C1CC[C@@H]2[C@](C)(COC(C)=O)[C@H](OC(C)=O)CC[C@@]2(C)[C@@H]1C[C@H](NNC(=S)Nc1ccc([N+](=O)[O-])cc1)C1=CCOC1=O	54.8	16.1	3.4	27.27	51.95	–	–
C=C1CC[C@@H]2[C@](C)(COC(C)=O)[C@H](OC(C)=O)CC[C@@]2(C)[C@@H]1C[C@H](NNC(=S)Nc1ccc(C)cc1)C1=CCOC1=O	47.4	36.1	1.31	18.86	60.26	–	–
C=C1CC[C@@H]2[C@](C)(COC(C)=O)[C@H](OC(C)=O)CC[C@@]2(C)[C@@H]1C[C@H](NNC(=S)Nc1ccccc1C)C1=CCOC1=O	81	56.9	1.42	1.06	37.12	–	–
C=C1CC[C@@H]2[C@](C)(COC(C)=O)[C@H](OC(C)=O)CC[C@@]2(C)[C@@H]1C[C@H](NNC(=O)c1ccc(C(F)(F)F)cc1)C1=CCOC1=O	11.8	6.74	1.75	2.27	–	<1	0.37
C=C1CC[C@@H]2[C@](C)(COC(C)=O)[C@H](OC(C)=O)CC[C@@]2(C)[C@@H]1C[C@H](NNC(=S)NC(C)(C)C)C1=CCOC1=O	54.2	60.1	0.9	1.2	43.52	–	–
C=C1CC[C@@H]2[C@](C)(COC(C)=O)[C@H](OC(C)=O)CC[C@@]2(C)[C@@H]1C[C@@H](NNC(=O)c1ccc(C(F)(F)F)cc1)C1=CCOC1=O	15.3	14.2	1.08	5.19	–	<1	1.63
C=C1CC[C@@H]2[C@](C)(COC(C)=O)[C@H](OC(C)=O)CC[C@@]2(C)[C@@H]1C[C@H](NNC(=S)Nc1ccccc1F)C1=CCOC1=O	70	52.6	1.33	1.03	79.33	–	–
C=C1CC[C@@H]2[C@](C)(COC(C)=O)[C@H](OC(C)=O)CC[C@@]2(C)[C@@H]1C[C@H](NNC(=O)OCc1ccc(OC)cc1)C1=CCOC1=O	23.4	17.7	1.32	1.21	64.99	<1	–
C=C1CC[C@@H]2[C@](C)(COC(C)=O)[C@H](OC(C)=O)CC[C@@]2(C)[C@@H]1C[C@H](NNC(=S)NCc1ccccc1)C1=CCOC1=O	67.6	66.9	1.01	1.71	57.14	–	–
C=C1CC[C@@H]2[C@](C)(COC(C)=O)[C@H](OC(C)=O)CC[C@@]2(C)[C@@H]1C[C@H](NNC(=S)N(C)C)C1=CCOC1=O	40.9	29.1	1.4	58.18	61.3	–	–
C=C1CC[C@@H]2[C@](C)(COC(C)=O)[C@H](OC(C)=O)CC[C@@]2(C)[C@@H]1C[C@H](NNC(=S)Nc1ccc(CC)cc1)C1=CCOC1=O	> 100	38.9	–	61.3	79.48	–	–
C=C1CC[C@@H]2[C@](C)(COC(C)=O)[C@H](OC(C)=O)CC[C@@]2(C)[C@@H]1C[C@H](NNC(=S)NCc1ccco1)C1=CCOC1=O	71.5	50.1	1.43	1.27	31.12	–	–
C=C1CC[C@@H]2[C@](C)(COC(C)=O)[C@H](OC(C)=O)CC[C@@]2(C)[C@@H]1C[C@H](NNC(=S)NC)C1=CCOC1=O	51.3	44.4	1.16	0.88	41.85	–	–
C=C1CC[C@@H]2[C@](C)(COC(C)=O)[C@H](OC(C)=O)CC[C@@]2(C)[C@@H]1C[C@H](NNC(=S)NC1CCCCC1)C1=CCOC1=O	67.4	75.7	0.89	18.13	64.94	–	–
C=C1CC[C@@H]2[C@](C)(COC(C)=O)[C@H](OC(C)=O)CC[C@@]2(C)[C@@H]1C[C@H](NNC(=S)NCCN1CCOCC1)C1=CCOC1=O	58.7	61.5	0.96	1.37	50.23	–	–
C=C1CC[C@@H]2[C@](C)(COC(C)=O)[C@H](OC(C)=O)CC[C@@]2(C)[C@@H]1C[C@H](NNc1ccc(Br)cn1)C1=CCOC1=O	12	20.6	0.58	16.12	–	0.21	2.34
C=C1CC[C@@H]2[C@](C)(CO)[C@H](O)CC[C@@]2(C)[C@@H]1C/C=C1/C(=O)OC[C@H]1O [ANDROGRAPHOLIDE]	15	14.5	1.03	0.96	0.82	<1	–
COc1cccc2c1C(=O)c1c(O)c3c(c(O)c1C2=O)C[C@@](O)(C(=O)CO)C[C@@H]3O[C@H]1C[C@H](N)[C@H](O)[C@H](C)O1 [DOXORUBICIN]	6.82	0.07	95.43	–	–	–	–
